Measured values reported in ChEMBL document CHEMBL4732105, “First orally bioavailable prodrug of proteolysis targeting chimera (PROTAC) degrades cyclin-dependent kinases 2/4/6 in vivo” (Eur J Med Chem, 2021).
Activity calls are given as the source filed them. The calls are words filed in the database; no cut-off is given here.

Tests used:
[1] = Cmax in Sprague-Dawley rat at 200 mg/kg, po; type: ADME, organism-based; parameters: route oral, dose 200 mg/kg; settings: in vivo
In short: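 Single oral dose of 200 mg/Kg to SD rats (n = 3). Prodrug and released active degrader quantified in plasma over 0–12 h; Cmax, Tmax and AUC0-12 derived by non-compartmental model.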

[2] = target: T1, Protein cereblon/Cyclin-dependent kinase 6 (Mus musculus) (UniProt Q8C7D2+Q64261); assay: Protac activity at CRBN/CDK6 in mouse B16F10 cells assessed as induction of CDK6 protein degradation at 100 nM for 6 hrs in presence of proteasome inhibitor MG132 by Western blot analysis; type: cell-based; settings: B16-F10
In short: (§1)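 B16F10 cells pre-treated 2 h with DMSO, pomalidomide (10 μM), MG132 (20 μM) or a parent CDK ligand, then exposed to 100 nM degrader for 6 h. CDK2/4/6 protein levels read by western blot.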

A-375 [3] = assay: Induction of apoptosis in human A-375 cells assessed as increase in cleaved caspase 3 level incubated for 48 hrs by Western blot analysis; type: functional, cell-based; settings: dose nM <=2000, time 48.0 hrs
In short: (§2)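 A375 and B16F10 cells incubated with compound for 48 h. Cleaved caspase-3, cleaved PARP, total P53, Bcl-2 and Bax measured by western blot.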

A-375 [4] = assay: Cytotoxicity against human A375 cells assessed as reduction in cell viability after 72 hrs by MTT assay; type: functional, cell-based; settings: A-375, 72 h
In short: (§3)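 Cells exposed to compound for 72 h and viability read by MTT; IC50 from three independent experiments.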

B16-F10 [5] = assay: Induction of apoptosis in mouse B16F10 cells assessed as viable cells at 125 nM incubated for 48 hrs by Annexin V-FITC/PI staining based flow cytometry (reference value: 95.9%); type: functional; settings: read-out: Activity
[6] = target: Protein cereblon/Cyclin-dependent kinase 4 (Mus musculus) (UniProt P30285+Q8C7D2); assay: Protac activity at CRBN/CDK4 in mouse B16F10 cells assessed as induction of CDK4 protein degradation at 100 nM for 6 hrs in presence of proteasome inhibitor MG132 by Western blot analysis; type: cell-based; settings: B16-F10; in short: as §1
[7] = AUC (0 to 12 hrs) in Sprague-Dawley rat at 10 mg/kg, iv; type: ADME, organism-based; parameters: time < 12 hr, route intravenous, dose 10 mg/kg; settings: in vivo
B16-F10 [8] = assay: Induction of apoptosis in mouse B16F10 cells assessed as early apoptotic cells at 125 nM incubated for 48 hrs by Annexin V-FITC/PI staining based flow cytometry (reference value: 3.52%); type: functional
[9] = target: Protein cereblon/Cyclin-dependent kinase 2 (Mus musculus) (UniProt P97377+Q8C7D2); assay: Protac activity at CRBN/CDK2 in mouse B16F10 cells assessed as induction of CDK2 protein degradation at 100 nM for 6 hrs in presence of proteasome inhibitor MG132 by Western blot analysis; type: cell-based; settings: B16-F10; in short: as §1
B16-F10 [10] = assay: Cytotoxicity against mouse B16F10 cells assessed as reduction in cell viability after 72 hrs by MTT assay; type: functional, cell-based; settings: B16-F10, 72 h; in short: as §3
[11] = target: T1, Protein cereblon/Cyclin-dependent kinase 6 (Mus musculus); assay: Protac activity at CRBN/CDK6 in mouse B16F10 cells assessed as induction of CDK6 protein degradation at 100 nM for 6 hrsin presence of methyl 6-(7-cyclopentyl-6-(dimethylcarbamoyl)-7H-pyrrolo[2,3-d]pyrimidin-2-ylamino)nicotinate by Western blot analysis; type: cell-based; settings: B16-F10, time 6.0 hrs; in short: as §1
A-375 [12] = assay: Induction of cell cycle arrest in human A-375 cells assessed as accumulation at G2 phase at 500 uM incubated for 48 hrs by propidium iodide staining based flow cytometry (reference value: 12.42%); type: functional
In short: (§4)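 Tumor cells incubated 48 h in complete medium with compound or DMSO at various concentrations, stained with propidium iodide, and DNA content read by flow cytometry. G0/G1, S and G2/M fractions reported; mean ± SD, n = 3, Student's t-test.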

B16-F10 [13] = assay: Induction of apoptosis in mouse B16F10 cells assessed as increase in cleaved PARP level incubated for 48 hrs by Western blot analysis; type: functional, cell-based; settings: dose nM <=1000, time 48.0 hrs; in short: as §2
A-375 [14] = assay: Induction of apoptosis in human A-375 cells assessed as early apoptotic cells at 1000 nM incubated for 48 hrs by Annexin V-FITC/PI staining based flow cytometry (reference value: 2.82%); type: functional
B16-F10 [15] = assay: Induction of apoptosis in mouse B16F10 cells assessed as viable cells at 250 nM incubated for 48 hrs by Annexin V-FITC/PI staining based flow cytometry (reference value: 95.9%); type: functional; settings: read-out: Activity
A-375 [16] = assay: Induction of cell cycle arrest in human A-375 cells assessed as accumulation at G2 phase at 250 uM incubated for 48 hrs by propidium iodide staining based flow cytometry (reference value: 12.42%); type: functional; in short: as §4
A-375 [17] = assay: Induction of apoptosis in human A-375 cells assessed as early apoptotic cells at 500 nM incubated for 48 hrs by Annexin V-FITC/PI staining based flow cytometry (reference value: 2.82%); type: functional
B16-F10 [18] = assay: Induction of apoptosis in mouse B16F10 cells assessed as decrease in Bcl-2 level upto 1000 nM incubated for 48 hrs by Western blot analysis; type: functional, cell-based; settings: dose nM <=1000, time 48.0 hrs; in short: as §2
B16-F10 [19] = assay: Induction of apoptosis in mouse B16F10 cells assessed as necrotic cells at 125 nM incubated for 48 hrs by Annexin V-FITC/PI staining based flow cytometry (reference value: 0.21%); type: functional
B16-F10 [20] = assay: Induction of apoptosis in mouse B16F10 cells assessed as early apoptotic cells at 500 nM incubated for 48 hrs by Annexin V-FITC/PI staining based flow cytometry (reference value: 3.52%); type: functional
B16-F10 [21] = assay: Induction of apoptosis in mouse B16F10 cells assessed as increase in cleaved caspase 3 level incubated for 48 hrs by Western blot analysis; type: functional, cell-based; settings: dose nM <=1000, time 48.0 hrs; in short: as §2
A-375 [22] = assay: Induction of apoptosis in human A-375 cells assessed as early apoptotic cells at 250 nM incubated for 48 hrs by Annexin V-FITC/PI staining based flow cytometry (reference value: 2.82%); type: functional
A-375 [23] = assay: Induction of cell cycle arrest in human A-375 cells assessed as accumulation at G2 phase at 1000 uM incubated for 48 hrs by propidium iodide staining based flow cytometry (reference value: 12.42%); type: functional; in short: as §4
B16-F10 [24] = assay: Induction of apoptosis in mouse B16F10 cells assessed as late apoptotic cells at 250 nM incubated for 48 hrs by Annexin V-FITC/PI staining based flow cytometry (reference value: 0.551%); type: functional
[25] = target: Protein cereblon/Cyclin-dependent kinase 4 (Homo sapiens) (UniProt P11802+Q96SW2); assay: Protac activity at CRBN/CDK4 in human A-375 cells assessed as induction of CDK4 protein degradation at 1000 nM by Western blot analysis; type: cell-based; settings: time hrs <=12, TDE = time-dependent effect
In short: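 B16F10 and A375 cells treated with DMSO or serial dilutions of compound for 12 h (concentration series), or for the indicated times (time course). CDK2, CDK4 and CDK6 protein levels determined by western blot.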

A-375 [26] = assay: Induction of apoptosis in human A-375 cells assessed as late apoptotic cells at 250 nM incubated for 48 hrs by Annexin V-FITC/PI staining based flow cytometry (reference value: 3.28%); type: functional
A-375 [27] = assay: Induction of apoptosis in human A-375 cells assessed as viable cells at 250 nM incubated for 48 hrs by Annexin V-FITC/PI staining based flow cytometry (reference value: 93.3%); type: functional; settings: read-out: Activity

T1 sequence (Q64261 whole entry, looked up): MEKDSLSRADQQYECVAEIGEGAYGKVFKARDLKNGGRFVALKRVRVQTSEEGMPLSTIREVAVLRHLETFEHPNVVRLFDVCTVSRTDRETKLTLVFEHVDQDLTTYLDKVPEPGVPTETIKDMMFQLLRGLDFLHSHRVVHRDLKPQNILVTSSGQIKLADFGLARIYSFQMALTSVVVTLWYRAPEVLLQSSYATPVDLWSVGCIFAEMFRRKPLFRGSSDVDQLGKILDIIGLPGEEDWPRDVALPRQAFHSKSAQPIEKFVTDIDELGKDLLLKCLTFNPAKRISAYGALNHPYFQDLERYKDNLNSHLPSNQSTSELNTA
T1 sequence (Q8C7D2 whole entry, looked up): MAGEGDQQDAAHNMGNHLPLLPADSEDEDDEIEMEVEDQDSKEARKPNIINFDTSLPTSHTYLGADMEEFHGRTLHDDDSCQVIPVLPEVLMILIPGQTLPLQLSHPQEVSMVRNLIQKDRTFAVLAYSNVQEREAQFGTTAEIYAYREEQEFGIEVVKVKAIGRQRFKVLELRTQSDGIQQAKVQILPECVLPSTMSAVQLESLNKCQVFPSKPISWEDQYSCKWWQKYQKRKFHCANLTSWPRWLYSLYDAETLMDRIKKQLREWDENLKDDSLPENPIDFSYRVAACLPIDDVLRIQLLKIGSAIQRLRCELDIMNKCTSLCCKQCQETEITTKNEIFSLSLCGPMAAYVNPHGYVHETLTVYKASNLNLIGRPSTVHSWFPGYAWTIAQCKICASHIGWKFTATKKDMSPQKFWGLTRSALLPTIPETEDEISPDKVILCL
Protein cereblon/Cyclin-dependent kinase 4 (Mus musculus), sequence (P30285 whole entry, looked up): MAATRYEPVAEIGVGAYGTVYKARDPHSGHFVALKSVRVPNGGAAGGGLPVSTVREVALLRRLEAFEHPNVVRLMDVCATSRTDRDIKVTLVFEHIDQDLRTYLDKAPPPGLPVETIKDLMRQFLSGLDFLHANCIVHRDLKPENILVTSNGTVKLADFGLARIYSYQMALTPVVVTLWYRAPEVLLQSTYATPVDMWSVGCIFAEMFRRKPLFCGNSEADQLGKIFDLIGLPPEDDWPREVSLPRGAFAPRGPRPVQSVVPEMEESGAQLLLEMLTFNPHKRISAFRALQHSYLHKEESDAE
Protein cereblon/Cyclin-dependent kinase 4 (Mus musculus), sequence (Q8C7D2 whole entry, looked up): as the sequence (Q8C7D2 whole entry, looked up) above
Protein cereblon/Cyclin-dependent kinase 4 (Homo sapiens), sequence (P11802 2-303 limits assumed): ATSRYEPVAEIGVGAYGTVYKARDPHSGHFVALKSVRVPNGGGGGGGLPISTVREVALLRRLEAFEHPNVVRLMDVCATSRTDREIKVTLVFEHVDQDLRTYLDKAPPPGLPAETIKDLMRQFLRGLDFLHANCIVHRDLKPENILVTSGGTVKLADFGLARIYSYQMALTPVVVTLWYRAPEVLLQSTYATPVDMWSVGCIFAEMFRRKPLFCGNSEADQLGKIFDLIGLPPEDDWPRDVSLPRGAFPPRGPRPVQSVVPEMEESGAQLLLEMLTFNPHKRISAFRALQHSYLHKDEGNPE
Protein cereblon/Cyclin-dependent kinase 4 (Homo sapiens), sequence (Q96SW2 whole entry partner): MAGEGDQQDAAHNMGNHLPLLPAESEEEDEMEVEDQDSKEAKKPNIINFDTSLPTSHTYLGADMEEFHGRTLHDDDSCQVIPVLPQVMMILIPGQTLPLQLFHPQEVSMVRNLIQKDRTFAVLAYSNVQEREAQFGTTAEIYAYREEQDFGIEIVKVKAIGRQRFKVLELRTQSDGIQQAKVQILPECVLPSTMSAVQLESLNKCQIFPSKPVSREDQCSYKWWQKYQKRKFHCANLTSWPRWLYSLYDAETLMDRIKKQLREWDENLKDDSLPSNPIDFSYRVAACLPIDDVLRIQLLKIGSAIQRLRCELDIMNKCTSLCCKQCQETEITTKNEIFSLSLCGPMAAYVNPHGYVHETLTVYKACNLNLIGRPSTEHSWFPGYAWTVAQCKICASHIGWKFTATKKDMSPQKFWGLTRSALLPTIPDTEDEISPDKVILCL
Protein cereblon/Cyclin-dependent kinase 2 (Mus musculus), sequence (Q8C7D2 whole entry, looked up, other chains not shown): as the sequence (Q8C7D2 whole entry, looked up) above

CN(C)C(=O)c1cc2cnc(Nc3ccc(C(=O)NCCCCCCNc4cccc5c4C(=O)N(C4CCC(=O)NC4=O)C5=O)cc3)nc2n1C1CCCC1 (configuration not stated)
Cmax [1]: 692 µg/mL
Activity [2]: inactive
Activity (A-375 [3]): Dose-dependent effect
IC50 (A-375 [4]): 166 nM
viability at 0.125 µM (B16-F10 [5]): 86.1%
Activity [6]: inactive
AUC [7]: 161 µg·h/mL
Activity (B16-F10 [8]): 7.15%
Activity [9]: inactive
IC50 (B16-F10 [10]): 97.6 nM
Activity [11]: inactive
Activity (A-375 [12]): 13.67%
Activity (B16-F10 [13]): Dose-dependent effect
Activity (A-375 [14]): 29.3%
viability at 0.25 µM (B16-F10 [15]): 23.4%
Activity (A-375 [16]): 9.57%
Activity (A-375 [17]): 9.59%
Activity (B16-F10 [18]): Active
Activity (B16-F10 [19]): 0.289%
Activity (B16-F10 [20]): 93.6%
Activity (B16-F10 [21]): Dose-dependent effect
Activity (A-375 [22]): 5.54%
Activity (A-375 [23]): 16.68%
Activity (B16-F10 [24]): 6.13%
Activity [25]: Tde
Activity (A-375 [26]): 3.78%
viability at 0.25 µM (A-375 [27]): 90.5%
